From ChEMBL document CHEMBL3120119, “Development of novel tetrahydrothieno[2,3-c]pyridine-3-carboxamide based Mycobacterium tuberculosis pantothenate synthetase inhibitors: molecular hybridization from known antimycobacterial leads” (Bioorg Med Chem, 2014)
Converted amounts (≈) assume the structure as drawn.

Experiments:
[1] = test system: Mycobacterium tuberculosis; assay: Antimycobacterial activity against Mycobacterium tuberculosis H37Rv ATCC 27294 after 28 days by agar dilution method; type: functional; conditions: H37Rv ATCC 27294, 672 h
In short: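 Agar dilution on Middlebrook 7H11 agar tubes with OADC, drug 50 to 0.78 µg/mL, in duplicate. Inoculum from fresh slants adjusted to 1 mg/mL wet weight in 0.05% Tween 80 saline, diluted 10^-2 (~10^7 cfu/mL); 5 µL spotted. Incubated 37 °C, MIC read after 28 days.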

[2] = target: T1, Pantothenate synthetase (Mycobacterium tuberculosis, UniProt P9WIL5); assay: Inhibition of Mycobacterium tuberculosis pantothenate synthetase expressed in Escherichia coli BL21 (DE3)
T1 sequence (P9WIL5 whole entry): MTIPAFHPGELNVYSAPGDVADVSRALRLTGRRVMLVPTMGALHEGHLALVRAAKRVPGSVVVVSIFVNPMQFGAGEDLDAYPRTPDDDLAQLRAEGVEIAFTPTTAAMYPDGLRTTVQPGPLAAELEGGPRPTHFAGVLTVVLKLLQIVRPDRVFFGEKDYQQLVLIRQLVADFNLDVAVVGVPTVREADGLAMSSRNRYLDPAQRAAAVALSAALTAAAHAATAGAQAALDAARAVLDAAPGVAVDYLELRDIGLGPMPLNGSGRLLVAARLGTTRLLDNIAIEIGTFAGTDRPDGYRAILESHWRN
In short: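 panC (Rv3602c) cloned into E. coli BL21(DE3). Coupled assay: reagent mix of NADH, pantoic acid, β-alanine, ATP, phosphoenolpyruvate, MgCl2, myokinase, pyruvate kinase, lactate dehydrogenase; reaction started with PS; A340 read every 12 s for 120 s.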

[3] = Cytotoxicity against mouse RAW264.7 cells at 50 uM after 72 hrs by MTT assay; type: cell-based; conditions: read-out: INH
[4] = target: T2, Pantothenate synthetase (Mycobacterium tuberculosis) (UniProt P9WIL5); assay: Binding affinity to Mycobacterium tuberculosis pantothenate synthetase expressed in Escherichia coli BL21 (DE3) assessed as increase in thermal stability
T2 sequence (whole entry): T1 sequence (P9WIL5 whole entry)
In short: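 Differential scanning fluorimetry: protein–ligand complexes heated from 25 °C to 95 °C in 0.1 °C steps with SYPRO Orange dye; melting temperature shift relative to native protein recorded.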

SMILES	MIC [1] [µM]	IC50 [2] [µM]	cytotoxicity at 72 h, 50 µM [3] [%]	Tm [4] [°C]
CC(=O)N1CCc2c(sc(NC(=O)c3cccs3)c2C(N)=O)C1	9.15 (≈ 3.2 µg/mL)	> 25		
CC(=O)c1ccc(S(=O)(=O)N2CCc3c(sc(NC(=O)c4ccc([N+](=O)[O-])o4)c3C(N)=O)C2)cc1	48.2 (≈ 25 µg/mL)	> 25		
NC(=O)c1c(NC(=O)c2ccc([N+](=O)[O-])o2)sc2c1CCN(S(=O)(=O)c1ccc(Br)cc1)C2	45 (≈ 25 µg/mL)	> 25		
COc1ccc(NC(=O)N2CCc3c(sc(NC(=O)c4ccc([N+](=O)[O-])o4)c3C(N)=O)C2)cc1	53.2 (≈ 25.8 µg/mL)	15.1		
NC(=O)c1c(NC(=O)c2ccc([N+](=O)[O-])o2)sc2c1CCN(C(=S)NCc1ccccc1)C2	26.5 (≈ 12.9 µg/mL)	17	18.1	
NC(=O)c1c(NC(=O)c2ccc([N+](=O)[O-])s2)sc2c1CCN(C(=O)Nc1ccc([N+](=O)[O-])cc1)C2	12.1 (≈ 6.24 µg/mL)	9.68	33.6	
NC(=O)c1c(NC(=O)c2ccc([N+](=O)[O-])s2)sc2c1CCN(S(=O)(=O)c1ccc(F)cc1)C2	12.2 (≈ 6.24 µg/mL)	11.7	30.2	
NC(=O)c1c(NC(=O)c2ccc([N+](=O)[O-])o2)sc2c1CCN(C(=S)Nc1ccc(F)cc1)C2	25.5 (≈ 12.5 µg/mL)	20.9	28.1	
NC(=O)c1c(NC(=O)c2ccc([N+](=O)[O-])s2)sc2c1CCN(S(=O)(=O)c1ccc(Br)cc1)C2	21.9 (≈ 12.5 µg/mL)	14.2	26.8	
COc1ccc(S(=O)(=O)N2CCc3c(sc(NC(=O)c4ccc([N+](=O)[O-])s4)c3C(N)=O)C2)cc1	23.9 (≈ 12.5 µg/mL)	19	24.5	
NC(=O)c1c(NC(=O)c2ccc([N+](=O)[O-])s2)sc2c1CCN(C(=S)Nc1ccc(Cl)cc1)C2	11.9 (≈ 6.24 µg/mL)	6.28	21.4	
NC(=O)c1c(NC(=O)c2ccc([N+](=O)[O-])s2)sc2c1CCN(S(=O)(=O)c1ccc([N+](=O)[O-])cc1)C2	9.28 (≈ 4.99 µg/mL)	5.87	29.2	50.4
NC(=O)c1c(NC(=O)c2ccc([N+](=O)[O-])o2)sc2c1CCN(S(=O)(=O)c1ccc(F)cc1)C2	25.2 (≈ 12.5 µg/mL)	17.6	22.1	
NC(=O)c1c(NC(=O)c2ccc([N+](=O)[O-])o2)sc2c1CCN(C(=S)Nc1ccc([N+](=O)[O-])cc1)C2	24.2 (≈ 12.5 µg/mL)	18.7	28.2	
NC(=O)c1c(NC(=O)c2ccc([N+](=O)[O-])o2)sc2c1CCN(C(=O)Nc1ccc([N+](=O)[O-])cc1)C2	24.9 (≈ 12.5 µg/mL)	19.8	36.1	
NC(=O)c1c(NC(=O)c2ccc([N+](=O)[O-])s2)sc2c1CCN(C(=S)NCc1ccccc1)C2	19.9 (≈ 9.99 µg/mL)	13.2	22.2	
NC(=O)c1c(NC(=O)c2ccc([N+](=O)[O-])o2)sc2c1CCN(C(=O)NCc1ccccc1)C2	26.6 (≈ 12.5 µg/mL)	14.1	24.3	
COc1ccc(NC(=O)N2CCc3c(sc(NC(=O)c4ccc([N+](=O)[O-])s4)c3C(N)=O)C2)cc1	24.9 (≈ 12.5 µg/mL)	14.5	20.9	
CC(=O)c1ccc(S(=O)(=O)N2CCc3c(sc(NC(=O)c4ccc([N+](=O)[O-])s4)c3C(N)=O)C2)cc1	46.7 (≈ 25 µg/mL)	> 25		
CC[C@@H](CO)NCCN[C@@H](CC)CO [ETHAMBUTOL]	7.64 (≈ 1.56 µg/mL)	> 25		
NC(=O)c1c(NC(=O)c2ccc([N+](=O)[O-])s2)sc2c1CCN(C(=S)Nc1ccc(F)cc1)C2	12.3 (≈ 6.24 µg/mL)	10.2	26.8	
NC(=O)c1c(NC(=O)c2ccc([N+](=O)[O-])o2)sc2c1CCN(C(=O)Nc1ccc(Cl)cc1)C2	51 (≈ 25 µg/mL)	> 25		
NC(=O)c1c(NC(=O)c2ccc([N+](=O)[O-])s2)sc2c1CCN(C(=O)Nc1ccc(Cl)cc1)C2	12.3 (≈ 6.23 µg/mL)	10.2	24.4	
NC(=O)c1c(NC(=O)c2ccc([N+](=O)[O-])o2)sc2c1CCN(C(=S)Nc1ccc(Cl)cc1)C2	24.7 (≈ 12.5 µg/mL)	19.2	24.7	
NC(=O)c1c(NC(=O)c2ccc([N+](=O)[O-])o2)sc2c1CCN(S(=O)(=O)c1ccc([N+](=O)[O-])cc1)C2	47.9 (≈ 25 µg/mL)	> 25		
NNC(=O)c1ccncc1 [ISONIAZID]	0.72 (≈ 0.0987 µg/mL)	> 25		
COc1ccc(S(=O)(=O)N2CCc3c(sc(NC(=O)c4ccc([N+](=O)[O-])o4)c3C(N)=O)C2)cc1	24.6 (≈ 12.5 µg/mL)	20.3	19.4	
NC(=O)c1c(NC(=O)c2ccc([N+](=O)[O-])s2)sc2c1CCN(C(=S)Nc1ccc([N+](=O)[O-])cc1)C2	11.7 (≈ 6.24 µg/mL)	9.11	28.6	
NC(=O)c1c(NC(=O)c2ccc([N+](=O)[O-])s2)sc2c1CCN(C(=O)NCc1ccccc1)C2	25.7 (≈ 12.5 µg/mL)	18.2	26.1	
